Tests used:
[1] = target: T1, Muscarinic acetylcholine receptor M2 (Homo sapiens, UniProt P08172); assay: Binding affinity against Muscarinic acetylcholine receptor M2 stably expressed in CHO-K1 cells.; format: cell-based
T1 sequence (P08172 whole entry): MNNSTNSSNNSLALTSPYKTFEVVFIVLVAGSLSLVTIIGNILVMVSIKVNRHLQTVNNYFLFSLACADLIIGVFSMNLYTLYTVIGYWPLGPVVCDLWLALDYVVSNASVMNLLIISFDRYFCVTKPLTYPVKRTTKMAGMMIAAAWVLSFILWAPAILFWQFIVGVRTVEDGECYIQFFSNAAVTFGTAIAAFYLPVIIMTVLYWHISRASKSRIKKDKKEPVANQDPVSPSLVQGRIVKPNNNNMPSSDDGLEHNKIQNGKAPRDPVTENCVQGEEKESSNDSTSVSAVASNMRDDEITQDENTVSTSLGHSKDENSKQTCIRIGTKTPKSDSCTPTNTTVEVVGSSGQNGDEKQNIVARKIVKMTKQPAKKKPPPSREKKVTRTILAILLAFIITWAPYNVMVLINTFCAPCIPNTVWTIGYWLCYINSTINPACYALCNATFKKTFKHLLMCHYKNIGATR
Outline: (§1)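 Competition binding against 180 pM [³H]QNB in 10 mM potassium phosphate buffer, pH 7.4, containing 1% DMSO and 0.4% methylcellulose. Incubated 120 min at room temperature to equilibrium. Bound and free label separated by filtration. Nonspecific binding defined with 0.5 mM atropine. Protein adjusted to give 700–1500 cpm specific binding. [³H]QNB Kd for each subtype from saturation binding over 5–2500 pM.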

[2] = target: Muscarinic acetylcholine receptors; M1 & M2 (Homo sapiens) (UniProt P11229+P08172); assay: Binding affinity towards M1 receptor compared to M2 receptor.; format: protein assay
[3] = target: Muscarinic acetylcholine receptors; M2 & M3 (Homo sapiens) (UniProt P20309+P08172); assay: Binding affinity towards M3 receptor compared to M2 receptor.; format: protein assay
Muscarinic acetylcholine receptors; M2 & M3 (Homo sapiens), sequence (P20309 whole entry, looked up, one chain of several): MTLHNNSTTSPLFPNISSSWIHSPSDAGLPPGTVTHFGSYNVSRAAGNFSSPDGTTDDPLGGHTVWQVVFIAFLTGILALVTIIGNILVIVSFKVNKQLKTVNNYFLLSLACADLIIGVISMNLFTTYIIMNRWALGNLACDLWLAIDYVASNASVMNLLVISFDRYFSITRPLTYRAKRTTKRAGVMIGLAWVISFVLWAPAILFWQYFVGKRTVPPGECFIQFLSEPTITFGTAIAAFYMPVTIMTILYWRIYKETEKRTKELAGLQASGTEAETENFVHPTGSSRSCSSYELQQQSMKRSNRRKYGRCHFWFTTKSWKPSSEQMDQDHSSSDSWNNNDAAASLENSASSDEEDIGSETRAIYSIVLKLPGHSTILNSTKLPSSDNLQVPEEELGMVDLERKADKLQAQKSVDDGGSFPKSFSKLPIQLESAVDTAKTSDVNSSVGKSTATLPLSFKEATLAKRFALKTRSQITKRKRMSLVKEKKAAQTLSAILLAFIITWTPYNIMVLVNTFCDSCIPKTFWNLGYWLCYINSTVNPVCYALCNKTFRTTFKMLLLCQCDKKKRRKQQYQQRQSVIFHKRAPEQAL

[4] = target: T2, Muscarinic acetylcholine receptor M1 (Homo sapiens, UniProt P11229); assay: Binding affinity against Muscarinic acetylcholine receptor M1 expressed in CHO-K1 cells; format: cell-based; outline: as §1
T2 sequence (P11229 whole entry): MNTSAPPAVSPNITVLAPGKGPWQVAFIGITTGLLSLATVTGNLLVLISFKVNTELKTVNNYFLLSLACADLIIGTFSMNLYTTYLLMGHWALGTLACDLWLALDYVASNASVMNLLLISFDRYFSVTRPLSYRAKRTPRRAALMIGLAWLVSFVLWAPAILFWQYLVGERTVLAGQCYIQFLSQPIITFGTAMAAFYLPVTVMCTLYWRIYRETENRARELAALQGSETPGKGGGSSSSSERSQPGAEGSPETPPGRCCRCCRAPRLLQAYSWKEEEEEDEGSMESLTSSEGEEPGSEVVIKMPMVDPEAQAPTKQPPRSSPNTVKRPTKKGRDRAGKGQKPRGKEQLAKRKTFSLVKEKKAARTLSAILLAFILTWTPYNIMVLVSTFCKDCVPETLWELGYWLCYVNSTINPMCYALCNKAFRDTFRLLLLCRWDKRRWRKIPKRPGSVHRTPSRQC

[5] = target: Muscarinic acetylcholine receptor M3 (Homo sapiens, UniProt P20309); assay: Binding affinity against Muscarinic acetylcholine receptor M3 expressed in CHO-K1 cells; format: cell-based; outline: as §1
Muscarinic acetylcholine receptor M3, sequence (P20309 whole entry): as the sequence (P20309 whole entry, looked up, one chain of several) above

| Ki [1] | Selectivity [2] | Selectivity [3] | Ki [4] | Ki [5] | Compound |
| --- | --- | --- | --- | --- | --- |
| 2.2 nM | 53 | 40 |  |  | C=C(c1ccc(S(=O)(=O)c2ccc(OC)cc2)cc1)C1CCN(C2CCN(C(=O)C(C)C)CC2)CC1 |
| 3.8 nM | 16 | 13 |  |  | C=C(c1ccc(S(=O)(=O)c2ccc(OC)cc2)cc1)C1CCN(C2CCN(C(=O)CC)CC2)CC1 |
| 0.35 nM | 28 |  |  |  | C=C(c1ccc(S(=O)(=O)c2ccc(OC)cc2)cc1)C1CCN(C2CCN(C(=O)OCCCC)CC2)CC1 |
| 0.41 nM | 36 |  |  |  | C=C(c1ccc(S(=O)(=O)c2ccc(OC)cc2)cc1)C1CCN(C2CCN(C(=O)OC(C)C)CC2)CC1 |
| 0.59 nM | 69 | 40 |  |  | C=C(c1ccc(S(=O)(=O)c2ccc(OC)cc2)cc1)C1CCN(C2CCN(C(=O)OCCC)CC2)CC1 |
| 0.11 nM | 59 | 34 | 6.5 nM | 3.7 nM | C=C(c1ccc(S(=O)(=O)c2ccc(OC)cc2)cc1)C1CCN(C2CCN(C(=O)OCC)CC2)CC1 |
| 0.26 nM | 262 | 260 |  |  | C=C(c1ccc(S(=O)(=O)c2ccc(OC)cc2)cc1)C1CCN(C2CCN(C(=O)C3CC3)CC2)CC1 |
| 0.38 nM | 111 | 324 | 42 nM | 122 nM | C=C(c1ccc(S(=O)(=O)c2ccc(OC)cc2)cc1)C1CCN(C2CCN(C(=O)CCC)CC2)CC1 |
| 0.99 nM | 61 | 55 |  |  | C=C(c1ccc(S(=O)(=O)c2ccc(OC)cc2)cc1)C1CCN(C2CCN(C(=O)OC)CC2)CC1 |

More lines, now with the values behind:

| Compound | Ki [1] | Selectivity [2] | Selectivity [3] | Ki [4] | Ki [5] |
| --- | --- | --- | --- | --- | --- |
| C=C(c1ccc(S(=O)(=O)c2ccc(OC)cc2)cc1)C1CCN(C2CCN(C(=O)OCc3ccccc3)CC2)CC1 | 0.45 nM | 24 |  |  |  |
| C=C(c1ccc(S(=O)(=O)c2ccc(OC)cc2)cc1)C1CCN(C2CCN(S(=O)(=O)CCC)CC2)CC1 | 0.29 nM | 89 | 35 | 25.7 nM | 10.1 nM |
| C=C(c1ccc(S(=O)(=O)c2ccc(OC)cc2)cc1)C1CCN(C2CCN(S(=O)(=O)Cc3ccccc3)CC2)CC1 | 1.45 nM | 23 | 54 |  |  |
| C=C(c1ccc(S(=O)(=O)c2ccc(OC)cc2)cc1)C1CCN(C2CCN(S(=O)(=O)CCCC)CC2)CC1 | 0.38 nM | 150 | 405 |  |  |
| C=C(c1ccc(S(=O)(=O)c2ccc(OC)cc2)cc1)C1CCN(C2CCCCC2)CC1 |  | 16 | 3 |  |  |
| C=C(c1ccc(S(=O)(=O)c2ccc(OC)cc2)cc1)C1CCN(C2CCNCC2)CC1 | 1.14 nM | 8 | 3 | 9.1 nM | 3.4 nM |
| C=C(c1ccc(S(=O)(=O)c2ccc(OC)cc2)cc1)C1CCN(C2CCN(C(=O)Cc3ccccc3)CC2)CC1 | 2.99 nM | 32 | 48 |  |  |
| C=C(c1ccc(S(=O)(=O)c2ccc(OC)cc2)cc1)C1CCN(C2CCN(C(=O)OCC(C)C)CC2)CC1 | 0.3 nM | 35 |  |  |  |
| C=C(c1ccc(S(=O)(=O)c2ccc(OC)cc2)cc1)C1CCN(C2CCN(S(=O)(=O)CC)CC2)CC1 | 0.46 nM | 162 | 382 |  |  |
| C=C(c1ccc(S(=O)(=O)c2ccc(OC)cc2)cc1)C1CCN(C2CCN(S(=O)(=O)c3ccccc3)CC2)CC1 | 0.36 nM | 104 | 558 |  |  |
| C=C(c1ccc(S(=O)(=O)c2ccc(OC)cc2)cc1)C1CCN(C2CCN(S(=O)(=O)C(C)C)CC2)CC1 | 0.16 nM | 198 | 440 |  |  |

From ChEMBL document CHEMBL1132767, “Design and synthesis of piperidinyl piperidine analogues as potent and selective M2 muscarinic receptor antagonists” (Bioorg Med Chem Lett, 2000)
